Sampled rows, rich in hits. Any-hit rate of the full collection: about 3%.
SENP6 inh: blocks the human protease SENP6; Recombinant SENP6 catalytic domain, aminoluciferin luminescence; inhibition, % at 10 µM; 1.8% of 330,000 active;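 active = inhibition above about 50% at the single tested dose, limit read from the data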
Target sequence (Q9GZR1 628-1112 limits assumed): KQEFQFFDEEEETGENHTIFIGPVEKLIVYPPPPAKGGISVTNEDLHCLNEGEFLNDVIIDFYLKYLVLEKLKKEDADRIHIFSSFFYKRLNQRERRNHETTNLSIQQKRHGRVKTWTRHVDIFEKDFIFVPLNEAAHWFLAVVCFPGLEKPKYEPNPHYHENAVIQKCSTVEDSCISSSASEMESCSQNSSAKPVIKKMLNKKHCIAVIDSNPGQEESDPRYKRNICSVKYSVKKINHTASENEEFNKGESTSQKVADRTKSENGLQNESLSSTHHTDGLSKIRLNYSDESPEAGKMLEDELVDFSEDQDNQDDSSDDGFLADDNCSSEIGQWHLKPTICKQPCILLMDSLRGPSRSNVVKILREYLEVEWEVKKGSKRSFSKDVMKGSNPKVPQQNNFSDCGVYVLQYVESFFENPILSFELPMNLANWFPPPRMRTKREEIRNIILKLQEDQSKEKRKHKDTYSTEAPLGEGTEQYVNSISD
SENP8 block-1: inhibitors of human SENP8 protease; Q96LD8; recombinant SENP8, Nedd8 substrate fluorescence; inhibition, % at 20 µM; 0.64% of 360,000 active; in the data active = inhibition mostly above about 40%, no sharp cut-off; inactive = mostly below about 27%
Apaf1 inhib: blocks human Apaf-1 apoptosome activity. reconstituted apoptosome caspase-3 activity, DEVD-Rh110 fluorescence. O14727. inhibition, % at 20 µM. 0.71% of 330,000 active. AID 489030; active = inhibition of at least 40% at 20 µM
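System – cell-free apoptosome with Apaf-1, procaspase-3 and caspase-9 · Buffer or medium – pH 7.5 Hepes buffer with CHAPS, BSA, DTT · Also added – cytochrome c with DEVD-Rh110 · Times – 30 min compound preincubation, 50 min activation, room temperature · Technique – Rh110 fluorescence intensity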
UBC13 inh: blocks human UBC13 polyubiquitin chain formation. 0.47% of 330,000 active. TR-FRET. P61088. AID 485273. inhibition, % at 20 µM; in the data active = inhibition above about 45%, passing the limit was not always enough; inconclusive = no clear call, values can overlap the other calls
SENP8 block-2: inhibitors of human SENP8 protease. Q96LD8. purified SENP8, Z-RLRGG-aminoluciferin cleavage, luminescence. inhibition, % at 10 µM. 1.2% of 330,000 active; in the data active = inhibition above about 50%
SENP7 inh: SENP7 protease inhibition | recombinant SENP7, Z-RLRGG-aminoluciferin luminescence, 40 min | inhibition, % at 5 µM | 1.5% of 330,000 active | AID 434973;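 active = inhibition above about 50% at the single test dose, limit read from the data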
A number is an active result; – = inactive; ? = inconclusive; · = not tested or not shown.

SMILES	SENP6 inh	SENP8 block-1	Apaf1 inhib	UBC13 inh	SENP8 block-2	SENP7 inh
CCC[C@@H](CN[C@@H](CNC)C(C)C)NCCCCc1ccccc1	–	–	–	–	–	–
O=C(CSc1nnc2ccccn12)Nc1cccc(-c2nc3ccccc3s2)c1	–	–	–	–	–	62.8
CCCCCCc1cc2cc(-c3nnc(-c4cc(OC)c(OC)c(OC)c4)o3)c(=O)oc2cc1O	–	·	62.9	–	–	–
Cc1ccc(S(=O)(=O)/N=C2\C=C(NS(=O)(=O)c3ccccc3)C(=O)c3ccccc32)c(C)c1	·	49.6	·	·	·	·
N#Cc1c(N)nc(N)nc1Nc1ccc(Br)cc1	60	–	–	–	–	–
Nc1nc(-c2ccccc2)c(N=Nc2ccccc2Cl)s1	–	66	–	–	–	–
CC(C)CCNC(=O)c1ccc(NC(=O)C2=CSCCO2)cc1	–	–	–	–	–	–
CCc1ccc(/C=C/C(=O)C2C(=O)c3ccccc3C2=O)cc1	–	50	–	–	–	–
CN(C)c1ccc(Nc2nc(N)c3ccccc3n2)cc1	96	–	–	–	95	99
COc1ccc2nc(NCc3ccccc3)[nH]c2c1	–	–	–	–	–	–
O=C(N/N=C/c1ccc(OCc2ccc(F)cc2)cc1)c1ccccc1	–	–	–	–	–	–
COc1ccc(S(=O)(=O)N2CC=C(c3ccccc3)CC2)cc1OC	·	–	·	·	·	·
C#CCOCCOCCOCCNc1nc(N2CCN(C(=O)CCCCCCCCCCNC(=O)[C@H](CCCCN)n3cc(C)nn3)CC2)nc(N2CCN(C(=O)CCCCCCCCCCNC(=O)[C@H](CCCCN)n3cc(CCCC(=O)O)nn3)CC2)n1	–	–	63	114	–	–
O=C(O)c1ccc(N=Nc2c(O)[nH]c3cc(Cl)ccc23)cc1	97	–	–	–	95	97
COC(=O)c1ccc(S(=O)(=O)N2C3CCC2CC(NC(=O)C2CC2)C3)cc1 (centres undefined)	–	–	–	–	–	–
CCc1ccc(NC(=O)CS(=O)CC(=O)Nc2ccc(-n3cnnn3)c(C)c2)cc1 (centres undefined)	–	–	–	–	–	–
Cc1nc(N)sc1C(=O)N/N=C/c1ccccc1[N+](=O)[O-]	–	–	–	94.8	–	–
Cc1ccc(C(=O)NN2C(=O)/C(=C/c3cn(C)c4ccccc34)SC2=S)cc1	·	42	·	·	·	·
Cc1ccc(S(=O)(=O)Nc2nc(-c3ccccc3)cs2)cc1	–	–	–	–	–	–
O=[N+]([O-])c1ccc(O)c(C=Nc2ccc3nc(-c4ccccc4)[nH]c3c2)c1	71.0	–	–	–	–	64.0
CCCN(CC(=O)Nc1ccccc1OC)C(=O)c1cc(S(=O)(=O)NCc2ccccc2)ccc1C	–	–	62	–	–	–
O=C(COc1ccc(Cl)cc1Cl)Nc1c(-c2cccs2)nc2ccccn12	–	–	–	–	–	–
CCOC(=O)[C@]12CCCC=C1N(Cc1ccccc1)C(=O)[C@H](CC(=O)NCCCCc1ccccc1)C2	·	–	·	·	·	·
O=C(/C=C/Nc1ccc(F)c(F)c1)c1ccc(Br)cc1	–	–	–	–	–	67.4
CC(=O)Nc1cccc(NC(=O)c2oc3ccccc3c2C)c1	–	·	–	–	–	54
SMILES	SENP6 inh	SENP8 block-1	Apaf1 inhib	UBC13 inh	SENP8 block-2	SENP7 inh
Cc1cc(OCc2nc3ccccc3s2)ccc1N	70	–	–	–	54	–
Cc1ccc(N2Cc3ccccc3C2=S)cc1	54.0	–	–	–	–	59.2
O=C(Nc1sc2c(c1C(=O)O)CCC2)c1cccs1	90.3	–	–	–	92.5	–
Oc1ccccc1N=Cc1ccc[nH]1	–	40.6	–	–	–	–
O=C(CCC(=O)N1CCN(c2ccccn2)CC1)c1ccc(Cl)s1	–	–	–	–	–	–
CCOC(=O)c1nn(-c2ccccc2)cc1O	–	–	–	–	–	–
O=C(Nc1ccccc1)Nc1cccc(Cl)c1Cl	74	–	–	–	–	55
O=C1CC(=O)N(c2ccccc2)c2ccccc21	–	–	–	–	–	–
Cc1[nH][nH]c(=O)c1C(c1ccc(-c2ccc(C(=O)O)cc2)o1)c1c(C)[nH][nH]c1=O	·	–	·	·	·	·
CC(Cc1ccccn1)NC(=O)CCc1nnc(C2CCCCC2)o1 (centres undefined)	–	–	–	–	–	–
O=[N+]([O-])c1cccc(-c2nc3ccc([N+](=O)[O-])cc3[nH]2)c1	98.5	–	–	–	94.3	93.2
O=c1oc(-c2ccc([N+](=O)[O-])cc2)nc2ccccc12	–	–	–	–	–	–
O=C(NC1CCCC1)C1c2ccccc2OCC(=O)N1Cc1cccnc1 (centres undefined)	·	–	·	·	·	·
Cc1ccc(-n2c(N)c(C(=O)Nc3c(C)n(C)n(-c4ccccc4)c3=O)c3nc4ccccc4nc32)cc1C	–	·	42	–	–	–
Cc1nn(-c2ccccc2)c(Cl)c1/C=N/Nc1nc2ccccc2[nH]1	52	–	–	–	–	85
O=C(O)c1ccc(COc2ccc3c(c2)CCC3)cc1	94.8	–	–	–	83.7	51.0
CSc1ncccc1C(=O)N1CCCC(Nc2ccc(C)c(C)c2)C1 (centres undefined)	–	–	–	–	–	–
COc1ccc(/C(N)=N/OC(=O)c2cccs2)cc1OC	–	–	–	–	–	–
COc1ccc(CN2C(=O)C(=O)N(CC(N)=O)C2=O)cc1	–	–	–	–	–	–
O=[N+]([O-])c1ccc2[nH]c(O)c(N=NC(=S)Nc3cccnc3)c2c1	–	41.6	–	?	–	–
FC(F)(F)c1cc(-c2ccccn2)nc2cc(-c3ccccc3)nn12	–	–	–	–	–	–
C[C@]12CCC[C@H](O1)c1c(cc3c(c1O)C(=O)c1c(O)cc(O)cc1C3=O)O2	–	58	–	–	–	–
CCOC(=O)c1cccc(NC(=O)c2cccs2)c1	–	–	–	–	–	–
O=C(COc1ccccc1[N+](=O)[O-])N/N=C/c1cccc(OC(=O)c2ccc3c(c2)OCO3)c1	71.2	–	–	–	–	77.2
CCn1c(/C=N/Nc2ccc(C(=O)O)cc2)nc2ccccc21	–	–	–	–	–	–
SMILES	SENP6 inh	SENP8 block-1	Apaf1 inhib	UBC13 inh	SENP8 block-2	SENP7 inh
CCOc1ccc(S(=O)(=O)NCCC(=O)NCC(c2ccc(OC)cc2)N2CCCC2)cc1 (centres undefined)	–	–	–	–	–	–
COc1ccc(NC(=O)CCNC(=O)c2ccc([N+](=O)[O-])cc2)cc1S(=O)(=O)N1CCCCC1	–	–	–	–	–	–
Cc1ccnc2c1ccc1c(C)ccnc12	–	–	44.5	–	–	–
Cc1cc(C(=O)Nc2ccccc2C)n(-c2ccccc2)n1	–	–	–	–	–	–
O=c1ccc2cc3c([nH]c4ccc(Br)cc43)oc-2c1O	–	101	85	–	–	–
CCOC(=O)c1[nH]c2ccc(Br)cc2c1NC(=O)CCN1CCCC(C)C1 (centres undefined)	–	·	97	–	–	–
O=C(CC(=O)c1ccccc1)c1ccccc1	·	–	·	·	·	·

Compound activity: PubChem, Sanford-Burnham Center for Chemical Genomics
